Shown are actives, neighbours in structure and some others; about 2% of the full set was active somewhere.
SR-BI DiI inh: mouse SR-BI HDL lipid transfer inhibition; ldlA[mSR-BI] CHO cells, DiI-HDL uptake fluorescence, 3 h; hit rate 0.96% among 320,000; inhibition, % at 12.5 µM; Q61009;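 active means mean replicate inhibition of at least 70% and a set share of replicates each scoring 70 or more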;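 further: 0% = median of neutral control wells and 100% = median of positive control wells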
Target sequence (Q61009 whole entry, looked up): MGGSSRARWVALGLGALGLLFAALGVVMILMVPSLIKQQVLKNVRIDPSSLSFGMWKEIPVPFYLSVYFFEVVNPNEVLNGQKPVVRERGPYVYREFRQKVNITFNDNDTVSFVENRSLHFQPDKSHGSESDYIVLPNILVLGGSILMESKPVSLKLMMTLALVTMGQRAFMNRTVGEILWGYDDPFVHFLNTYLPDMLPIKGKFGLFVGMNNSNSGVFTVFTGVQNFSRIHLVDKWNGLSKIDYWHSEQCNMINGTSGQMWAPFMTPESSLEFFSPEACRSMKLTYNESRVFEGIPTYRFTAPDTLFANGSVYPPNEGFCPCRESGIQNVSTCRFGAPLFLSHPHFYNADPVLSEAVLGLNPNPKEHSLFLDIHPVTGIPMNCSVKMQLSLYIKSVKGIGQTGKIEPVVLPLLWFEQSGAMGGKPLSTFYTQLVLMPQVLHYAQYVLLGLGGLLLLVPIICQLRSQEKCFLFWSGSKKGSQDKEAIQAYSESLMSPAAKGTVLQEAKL
SR-BI DiI-HDL act: SR-BI HDL lipid transfer activation; CHO ldlA[mSR-BI] cells, DiI-HDL uptake fluorescence, 3 h; 100 = double the neutral-control signal; activation, % at 12.5 µM; hit rate 0.096% among 320,000; AID 504775;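 active means mean replicate activation of at least 60% and every replicate at or above 60%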;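 further: 0% = median plate neutral-control signal and 100% = twice that signal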
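Assay system: LDL receptor-deficient CHO ldlA cells overexpressing murine SR-BI / Medium: BSA-supplemented, HEPES-buffered Ham's F12, pH 7.4 / Probe or stimulus: DiI-labelled HDL at 10 µg/mL final / Timing: compound with DiI-HDL co-incubation, 3 h at 37 °C / Technique: bottom-read cell fluorescence after medium removal, ex 550/em 595 nm / Measure: HDL uptake via cellular fluorescence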
HGIII-sPLA2 inh: Inhibits HGIII-sPLA2 liposome hydrolysis, primary screen. Q9NZ20. QFRET BODIPY PC-A2 liposome hydrolysis, fluorescence. inhibition, % at 12.2 µM. hit rate 0.56% among 370,000. AID 743126;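 active means inhibition above mean plus 3 SD of compounds lying within the high and low control bounds, cut at about 19% in these data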;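 further: 0% = median of test compound wells and 100% = no enzyme DMSO wells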
XiGFP reactiv: reactivates the inactive X chromosome in mouse fibroblasts | AID 743238 | XiGFP mouse fibroblasts, % GFP-positive cells imaging, 3 d; cells co-treated with 5-aza-dC sensitizer; scaled so ellipticine positive control = 100% | activation, % at 7.58 µM | hit rate 0.055% among 360,000;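 active means mean normalized replicate activation at least 10% and every replicate at or above 10%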;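 further: 0% = median of on-plate neutral control wells and 100% = ellipticine 6 µM median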
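System: 68-5-11 XiGFP fibroblast line | Buffer or medium: DMEM containing 5-aza-dC | Compound: Single point | Times: Compounds 3 days, fix/stain 15 min at room temperature | Benchmarks: Positive control ellipticine, 6 µM final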
ARNT-TACC3 inh: ARNT/TACC3 interaction disruption. hit rate 0.66% among 390,000. AID 623870. AlphaScreen His-ARNT PAS-B/GST-TACC3 binding, luminescence; TACC3 fragment carries E629A point mutation. inhibition, % at 9.99 µM;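 active means mean inhibition of replicates at least 50% and at least half of replicates each reaching 50%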;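 further: 0% = complete ARNT plus TACC3 wells and 100% = ARNT alone without TACC3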
NSD2 HMT inh: blocks human histone methyltransferase NSD2; AID 743445; O96028; inhibition, % at 12.5 µM; NSD2 peptide methylation, AlphaScreen, 120 min; hit rate 0.54% among 310,000; in the data active means inhibition above about 50%
The depositor's hits bear a star; u = inconclusive; x = not tested or not shown; + = active, no number.

SMILES | SR-BI DiI inh | SR-BI DiI-HDL act | HGIII-sPLA2 inh | XiGFP reactiv | ARNT-TACC3 inh | NSD2 HMT inh
CC(C)NC(=O)Nc1ccc2c(c1)CC(=O)N([C@@H](C)CO)C[C@@H](C)[C@@H](CN(C)Cc1ccc(Oc3ccccc3)cc1)O2 | x | x | x | 0.0 | + | x
CCOCCCNC(=O)c1ccc2nc(-c3ccc(OC)c(OC)c3)c(-c3ccc(OC)c(OC)c3)nc2c1 | 62.2 | -62.2 | -2.0 | 0.0 | -6.6 | -6.9
CN1C(=O)c2cc(NC(=O)C3CCOCC3)ccc2OC[C@H]2O[C@@H](CC(=O)NCCc3ccncc3)CC[C@H]21 | x | x | x | 0.0 | -16.7 | x
CCN(CC)CCNC(=O)c1cc(-c2ccc(Br)s2)nc2ccccc12 | 23.8 | -23.8 | -5.3 | 0.2 | 2.5 | 3.3
Cc1ccccc1-n1c(SCC(=O)N/N=C/C=C/c2ccccc2[N+](=O)[O-])nc2ccccc2c1=O | 78.7* | -78.7 | -8.2 | 0.5 | 0.3 | 5.3
CCOC(=O)c1cc2c(C(F)(F)F)cc(-c3ccccc3)nc2o1 | 76.5* | -76.5 | 8.6 | x | -34.5 | 0.5
O=C(O)C(Cc1ccccc1)n1cnnn1 (centres undefined) | -5.7 | 5.7 | 6.2 | x | x | 2.8
COC(=O)[C@@H]1C[C@@]2(O)[C@H](O)[C@H](O)[C@H](O)C[C@H]2N1Cc1ccccc1OS(=O)(=O)c1ccc(C)cc1 | -42.1 | 42.1 | -1.3 | -0.6 | -0.6 | x
COC(=O)C1=C(C)NC(C)=C(C(=O)OC)C1c1cc2cc(C)ccc2[nH]c1=O | -25.6 | 25.6 | -4.9 | x | 1.4 | 0.6
COc1ccc(NC(=O)N(C)C[C@H]2Oc3c(NS(=O)(=O)c4ccc(Cl)cc4)cccc3C(=O)N([C@H](C)CO)C[C@H]2C)cc1 | x | x | x | 0.3 | -0.4 | x
O=C(O)C1(O)C[C@H](O)C(O)[C@@H](O)C1 (some centres undefined) | -8.5 | 8.5 | 4.6 | -0.1 | -2.5 | x
COc1ccc(/C=N/NC(=O)c2ccc(COc3ccccc3Cl)o2)c(OC)c1C | 75.9* | -75.9 | -1.7 | 0.2 | -5.7 | -4.8
C=CCOC(=O)C1=C(C)NC(=S)NC1/C=C/c1ccccc1 (centres undefined) | 81.8* | -81.8 | 13.1 | x | 20.9 | 3.4
NC(=S)N/N=C/c1ccccc1O | x | x | 16.9 | -0.1 | 72.6* | x
O=C(NCCO)c1nc2ccccc2s1 | x | x | 7.2 | x | -8.9 | 0.8
Cn1nc(C#N)c(=O)[nH]c1=O | 0.0 | 0.0 | 10.7 | 0.4 | -4.0 | -5.0
COCCCNC(=S)NNC(=O)c1csc(C)n1 | -8.0 | 8.0 | 0.5 | 0.1 | 56.6* | -3.0
O=C1c2cccc3cccc(c23)C(=O)N1CC1CCN(CC(O)COCc2ccc3c(c2)OCO3)CC1 (centres undefined) | 70.2* | -70.3 | -13.6 | 0.0 | 12.7 | 9.8
Nc1c(C(=O)OCC(=O)Nc2cccc([N+](=O)[O-])c2)[nH]c(=O)[nH]c1=O | -15.4 | 15.4 | x | x | 16.4* | 4.8
CCCS(=O)(=O)Nc1ccc(Nc2c3ccccc3nc3ccccc23)c(OC)c1 | 80.5* | -80.5 | -16.9 | 0.4 | 12.4 | 5.2
O=C(O)c1ccc(NC2=C/C(=N/S(=O)(=O)c3ccccc3)c3ccccc3C2=O)cc1 | -14.7 | 14.7 | -3.1 | 0.0 | 33.6 | x
Cc1cccc(N2CCN(C(=S)Nc3ccc4nc(N5CCN(C)CC5)cc(C)c4c3)CC2)c1C | 89.0* | -89.0 | -9.0 | -0.2 | -2.1 | x
NC(=O)c1c(NC(=O)c2ccccc2)sc2c1CCN(Cc1ccccc1)C2 | 23.2 | -23.2 | -11.1 | 43.8* | -4.7 | x
Cc1ccc(C2=CCN(C)C(=O)N2c2ccc(Br)cc2)cc1 | x | x | 5.7 | x | x | x
CCOc1ccc(OCC)c(NC(=O)CC2Oc3ccc(C)cc3NC2=O)c1 (centres undefined) | 45.3 | -45.3 | -4.4 | 0.2 | -3.7 | x
SMILES | SR-BI DiI inh | SR-BI DiI-HDL act | HGIII-sPLA2 inh | XiGFP reactiv | ARNT-TACC3 inh | NSD2 HMT inh
CC(C)(C)NC(=O)CCN(/N=C/c1ccc([N+](=O)[O-])o1)C1=NS(=O)(=O)c2ccccc21 | -24.8 | 24.8 | -1.3 | 0.2 | 78.7* | 4.7
CCC(CO)Oc1cc(NC(=O)c2cccc([N+](=O)[O-])c2)c2ncn(C(C)C)c2c1 (centres undefined) | 75.5* | -75.5 | 3.8 | -0.7 | 42.1 | x
CCN(CC)S(=O)(=O)c1cccc(N=NC2=C(O)CCCC2=O)c1 | -12.1 | 12.1 | 2.0 | -0.1 | 0.7 | 1.9
O=C(NCCCl)c1ccc(OCc2ccccc2)cc1Cl | -24.0 | 24.0 | 21.5* | -0.1 | -11.2 | 0.9
C/C(=N\Nc1ccc([N+](=O)[O-])cc1)c1ccc2c(c1)OCO2 | 52.1 | -52.1 | 1.7 | 0.0 | -1.9 | -1.8
O=c1[nH]c(=S)[nH]c2nc(-c3ccccc3)cnc12 | -7.0 | 7.0 | 12.3 | 0.1 | 1.0 | -0.1
CN1C(=O)/C(=C/c2ccccc2F)Sc2ccc(C(=O)NCC3CCCO3)cc21 (centres undefined) | u | -70.1 | -19.6 | 0.1 | 36.0 | x
CCOC(=O)CS(=O)(=O)c1nc(-c2ccccc2)cc(C(F)(F)F)n1 | 98.0* | -98.0 | -18.1 | x | 6.2 | -0.5
COc1cc(C(C(=O)NC2CCCCC2)N(C(=O)c2snc(C(N)=O)c2N)c2ccc(C)cc2)ccc1O (centres undefined) | 8.8 | -8.8 | -23.1 | 0.3 | -3.5 | -1.9
Cc1ccc2[nH]c(=O)c(C3C(C#N)=C(N)Oc4c3ccc3cccnc43)cc2c1 (centres undefined) | -22.7 | 22.7 | -1.9 | x | 50.0* | 2.6
Cc1nnc(NS(=O)(=O)c2ccc(N=Nc3ccc(N)nc3N)cc2)s1 | -28.0 | 28.0 | -15.4 | 0.0 | 56.8* | 21.9
Cc1cc(=O)c2c(o1)C(=O)c1occc1C2=O | -10.5 | 10.5 | -7.5 | -0.1 | 20.6 | 138.6*
COc1c2occc2c(OC)c2c(=O)cc(C)oc12 | 11.4 | -0.1 | 3.4 | 0.0 | 3.5 | x
Cc1cccc(NC(=S)NNC(=O)Cc2ccccc2)c1 | -211.4 | 211.4* | 19.0 | -0.1 | -7.5 | -1.5
CCCN(CCC)c1ccc(/C=C/c2ccc3cc(OCC)ccc3n2)cc1 | 71.3* | -71.3 | 1.4 | 0.0 | -4.7 | 4.9
CCc1ccc(-c2cc(C(F)(F)F)n3nc(C(=O)Nc4cnn(Cc5ccccc5C)c4)cc3n2)s1 | 68.5 | -68.5 | -0.5 | x | -17.6 | -0.9
COc1cccc(/C=N/Nc2nnc(C)n2N)c1O | 12.6 | -12.6 | -0.6 | 0.3 | 58.1* | -2.0
COC(=O)CC1=NN(c2ccccc2)C(=O)/C1=C\c1ccc(OC)cc1 | 3.2 | -3.2 | -12.2 | x | x | 7.0
Cc1[nH]n(-c2nc(-c3ccccc3F)cc(=O)[nH]2)c(=O)c1CCO | -30.6 | 30.6 | 4.6 | 0.0 | 45.0* | -2.2
Cc1nn(-c2ccccc2)c(C)c1/C=N\N1CCN(c2ccc(Cl)cc2)CC1 | 79.9* | -79.9 | 5.4 | x | -1.9 | 0.1

From PubChem BioAssay
